S1P1 ag-PAM – activates or potentiates agonism at human S1P1 receptor. P21453. S1P1 CRE-bla cells, forskolin, beta-lactamase FRET, potentiator mode; S1P1 agonist co-added at EC20, 2 nM; 100% = saturating reference agonist, 0% = basal. 56,000 tested, 0.57% active. activation, % at 9.5 µM. AID 449;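 active = activation above a cutoff set at the mean activation of all tested compounds plus 3 SD, cut at about 54% in these data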;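 also: forskolin at 4 µM as EC80 and the EC20 agonist is SEW2871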
Spn DPM-DC inh – S. pneumoniae DPM-DC inhibition; 65,000 tested, 0.49% active; AID 556; calls only at 10 µM; purified DPM-DC, PK/LDH coupled NADH fluorescence;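 active = the 320 compounds with the highest percent inhibition in the single-dose primary screen, excluding strongly autofluorescent ones, cut at about 32% in these data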;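 also: kinetic rate of NADH fluorescence loss reporting ADP formed by the decarboxylase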
PMK inhibit – S. pneumoniae PMK inhibition. purified PMK, PK/LDH-coupled NADH absorbance 340 nm. inhibition, % at 10 µM. 65,000 tested, 0.49% active. AID 539;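 active = top-ranked compounds by inhibition in the single 10 µM screen, taking a fixed number of the strongest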
Spn MK inh – inhibitors of Streptococcus pneumoniae mevalonate kinase. inhibition, % at 10 µM. 65,000 tested, 0.48% active. purified MK, PK/LDH-coupled NADH absorbance 340 nm. AID 555;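 active = ranked among the strongest by inhibition in the single 10 µM screen, a fixed top-ranked set picked for dose follow-up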
S1P3 agonist – activates the human S1P3 receptor; AID 373; activation, % at 4.5 µM; Q99500; 60,000 tested, 0.1% active; S1P3 NFAT-BLA reporter cells, agonism, FRET ratio; relative to 1 µM S1P, basal subtracted;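 active = activation above the screen-wide mean plus 3 SD, cut at about 4.5% in these data, passing the limit was not always enough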
Target sequence (Q99500 whole entry, looked up): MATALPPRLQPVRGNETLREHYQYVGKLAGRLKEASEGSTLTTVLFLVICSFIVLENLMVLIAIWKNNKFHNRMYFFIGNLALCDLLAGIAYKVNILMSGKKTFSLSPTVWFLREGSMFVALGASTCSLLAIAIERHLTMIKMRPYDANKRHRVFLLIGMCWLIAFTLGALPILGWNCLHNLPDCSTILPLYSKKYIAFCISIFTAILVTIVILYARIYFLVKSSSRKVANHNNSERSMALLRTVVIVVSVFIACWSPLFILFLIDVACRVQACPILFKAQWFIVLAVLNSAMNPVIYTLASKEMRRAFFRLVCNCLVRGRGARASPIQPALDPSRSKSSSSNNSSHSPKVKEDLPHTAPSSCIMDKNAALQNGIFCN
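material = human S1P3 NFAT-BLA reporter CHO cells | schedule = 4 h compound at 37 °C, 2 h substrate at RT | measured by = fluorescent BLA substrate, ex 405 nm, em 460/535 nm ratio | controls = 1 µM S1P reference | replication = primary once, confirmation triplicate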
Hsp90 block – displaces geldanamycin probe from tumor Hsp90; AID 429; 64,000 tested, 0.35% active; inhibition, % at 30 µM; NCI-N417 lysate Hsp90, Cy3B-geldanamycin FP displacement; P07900;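 active = inhibition above 50%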
A number is an active result; i = inactive; nt = no result given; + = active, no number. Most compounds without a hit are left out; they make up all but 2.2% or so of the library.

SMILES	S1P1 ag-PAM	Spn DPM-DC inh	PMK inhibit	Spn MK inh	S1P3 agonist	Hsp90 block
O=C(NC1CCCCC1)N(CCN1CCCC1)Cc1cc2cc3c(cc2[nH]c1=O)OCCO3	i	+	i	i	i	i
CC1CN(C2CCN(C(=O)c3ccccc3Cl)CC2)CC(C)O1 (stereo not drawn)	i	i	i	41	i	i
Cc1ccc(S(=O)(=O)n2nc(-c3ccc(Cl)cc3)nc2NCc2ccco2)cc1	nt	i	i	i	i	i
O=c1c[n+]([O-])c2ccccc2n1OCc1ccccn1	i	i	i	i	i	i
Cc1cccc(-n2c(SCC(=O)NCc3ccco3)nnc2-c2ccco2)c1	i	i	i	i	i	i
COC(=O)c1ccc(C(=O)OC)c(NC(=O)c2oc(C)nc2C)c1	i	i	i	i	i	i
COC(=O)C1=C(N)N(c2ccc(F)cc2)C2=C(C(=O)CCC2)C1c1ccc2c(c1)OCO2 (stereo not drawn)	nt	i	i	i	nt	nt
COc1cccc(OC)c1OCC(C)CNCC1CCCO1 (stereo not drawn)	i	i	i	52	i	i
Cc1cc(-n2c(=O)c(C#N)cc3c(=O)n4ccccc4nc32)no1	i	nt	i	i	11	i
Cc1ccc(-n2c(SCC(=O)NCc3ccco3)nnc2-c2cccnc2)c(C)c1	i	+	i	i	i	i
CCC(C)c1ccc2oc(-c3ccc(NC(=O)c4ncn[nH]4)cc3)nc2c1 (stereo not drawn)	98	nt	i	i	16	i
O=C(NCCN1CCOCC1)NC1(C(F)(F)F)Oc2ccc(Cl)cc2O1 (stereo not drawn)	i	i	i	i	i	65
Cc1sc2ncn(CC(=O)NCCCC(=O)N3CCN(c4ncccn4)CC3)c(=O)c2c1C	i	i	i	i	i	i
COc1ccc(C(=O)NCc2cn3c(C)csc3n2)cc1OC	i	+	i	i	i	i
Cc1csc2nc(CNC(=O)c3cccc(C(F)(F)F)c3)cn12	i	i	i	i	i	i
COc1cc(C)nc(NS(=O)(=O)c2ccc(C)cc2)n1	i	i	i	i	i	i
O=C(Nc1ccc(-c2nc3ncccc3o2)cc1)c1ccc(Br)o1	nt	nt	i	i	i	i
O=c1c2ccccc2nnn1CSc1nnc(C2COc3ccccc3O2)n1-c1ccccc1 (stereo not drawn)	i	i	i	i	9.0	i
CC1CCN(CCCNC(=O)Cc2c(C(=O)O)n(C)c3ccccc23)CC1	i	i	i	i	i	i
Cc1cccc2cc(CN(CCN3CCCC3)C(=O)NC3CCCCC3)c(=O)[nH]c12	i	i	30	i	i	i
CC1(C)CC(=O)c2c(O)cc(O)cc2O1	i	i	i	i	i	i
Cc1ccccc1-c1c(C)oc2cc(O)ccc2c1=O	nt	nt	i	i	i	i
COCCn1c(SCC(=O)Nc2nnc(C)s2)nnc1-c1ccncc1	i	i	i	i	i	i
CCOC(=O)CC1C(=O)NCCN1C(=O)Nc1ccccc1 (stereo not drawn)	i	i	i	49	i	i
COc1ccc(-n2nc(C(=O)NCc3ccco3)c3c4ccccc4n(C)c3c2=O)cc1Cl	i	+	i	i	i	i
SMILES	S1P1 ag-PAM	Spn DPM-DC inh	PMK inhibit	Spn MK inh	S1P3 agonist	Hsp90 block
Nc1c2c(nc3ccccc13)N(c1ccccc1)CC2	i	nt	i	42	i	i
Cc1ccc(-c2nc3nc4ccccc4nc3n2Cc2ccco2)cc1	i	i	i	i	i	i
Cc1cc(C(=O)CSc2nnc(-c3ccco3)o2)c(C)n1-c1ccc2c(c1)OCCO2	62	i	i	i	i	i
CCc1cc(/C(Cc2ccc3ccccc3n2)=N\O)c(O)cc1O	i	+	i	i	i	i
CCC(CC)NCCCNc1cc(OC)cc2cccnc12	nt	nt	nt	nt	nt	i
COc1ccc(OC)c(C2/C(=C(\O)c3c(C)nc4ccccn34)C(=O)C(=O)N2CCCN(C)C)c1 (stereo not drawn)	i	i	i	i	i	i
O=C(Nc1nc(-c2ccc(Cl)s2)cs1)c1ccncc1	126	i	i	i	i	i
c1ccc(CNc2ccc3c(c2)ncn3C2CCCCC2)nc1	i	i	i	i	i	i
CCc1cc(C(=O)Cc2nc3ccccc3[nH]2)c(O)cc1O	i	i	i	i	i	i
CCOC(=O)COc1ccc(C(=O)NC2CCCCC2)cc1	nt	i	i	i	i	i

From PubChem
